pIC50: −log10 of the molar value. Values after ≈ are worked out from the molar mass of the structure shown. Counter-ions that a name gives are not always drawn. Like-named read-outs stand apart in the source and are kept apart here. Values belong to the molecule of their own block, whether it stands above or below them.
Legend:
[1] = molecular target: Aβ19–20 (FF) dimerization (Homo sapiens, UniProt P05067); test: biochemical; conditions: for pIC50: Hill equation, FJ, 200 mM KCl
[2] = system: human microglia cells (C20 cell line); test: MTT cell viability, protection against Aβ1–42 induced toxicity; format: cell-based; conditions: 48 h; for viability: C20, Aβ1–42 500 nM; for viability at 0.5 µM: Homo sapiens, Microglia
[3] = molecular target: Aβ1–42 aggregation (Homo sapiens, UniProt P05067); test: Thioflavin T; format: biochemical; conditions: for normalized fluorescent intensity with respect to positive control Aβ1–42+ThT: Aβ1–42 preincubated 24 h
Chain of Aβ1–42 aggregation (P05067 672-713): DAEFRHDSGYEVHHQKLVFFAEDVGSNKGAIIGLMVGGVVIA

[4] = system: C20 cells; test: MTT cell viability, compound by itself; format: cell-based, human
Method in brief: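 MTT assay on human microglial C20 cells, run by dose and also by incubation time at 1 uM of test compound. At least three independent experiments, each with 10 technical replicates; error bars are SDs.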

[5] = system: neuroblastoma SH-SY5Y cells; test: MTT cell viability, Aβ1–42 treated neuroblastoma cells; format: cell-based; conditions: 10 μM Aβ1–42, Figure S32
[6] = Solubility; format: physicochemical

- effect on the FF-dimerization (in words) [1]: strong inhibition effect
SMILES: COc1cc(/C=C/C(=O)CC(=O)/C=C/c2ccc(O)c(OC)c2)ccc1O [curcumin]

- pIC50 ([1]; IC50 on the FF-dimerization): 3.97
SMILES: C[C@H](Cc1ccc(O)c(O)c1)[C@@H](C)Cc1ccc(O)c(O)c1 [Nordihydroguaiaretic acid (NDGA), nordihydroguaiaretic acid]

- pIC50 ([1]; IC50 on the FF-dimerization): 4.11
SMILES: CN(C)[C@@H]1C(O)=C(C(N)=O)C(=O)[C@@]2(O)C(O)=C3C(=O)c4c(O)cccc4[C@@](C)(O)[C@H]3C[C@@H]12 [Tetracycline, tetracycline]

- pIC50 ([1]; IC50 on the FF-dimerization): 4.88
SMILES: O=C(/C=C/c1ccc(O)c(O)c1)O[C@H](Cc1ccc(O)c(O)c1)C(=O)O [Rosmarinic acid (RA), rosmarinic acid, reference compound]
- viability ([2]; compound 1 μM): 66% ± 2%
- viability ([2]; compound 5 μM): 69% ± 2%
- viability at 0.5 µM [2]: 67%

- pIC50 ([1]; read-out: IC50 on the FF-dimerization): 4.58
SMILES: O=C(O[C@@H]1Cc2c(O)cc(O)cc2O[C@@H]1c1cc(O)c(O)c(O)c1)c1cc(O)c(O)c(O)c1 [Epigallocatechin gallate (EGCG), epigallocatechin gallate]

SMILES: Cc1c2ccncc2c(C)c2c1[nH]c1ccccc12 [Ellipticine]
- effect on the FF-dimerization (in words) ([1]; single-molecule screening of NIH library): concentration-dependent promotion effect
- normalized fluorescent intensity with respect to positive control Aβ1–42+ThT ([3]; 0.2 μM compound, ThT 3.75 μM): 106%
- normalized fluorescent intensity with respect to positive control Aβ1–42+ThT ([3]; 0.5 μM compound, ThT 3.75 μM): 112%
- effect on Aβ1–42 aggregation (in words) ([3]; concentration >1 μM): inhibition effect
- effect on Aβ1–42 aggregation (in words) ([3]; low-concentration range ≤0.5 μM): stimulator
- viability ([2]; compound 0.05 μM): 65% ± 3%
- viability ([2]; compound 0.1 μM): 64% ± 4%
- viability at 0.5 µM [2]: 61%
- C20 cell viability at high concentrations (in words) ([4]; high-concentration range such as 5 μM, Figure S31): significantly influenced
- effect on cells treated with Aβ1–42 (in words) [5]: protective effects
- solubility ([6]; aqueous buffer): ≤ 200 µM
- solubility ([6]; methanol-water (16:84 v/v), aqueous with cosolvent or surfactant or cyclodextrin): 1200 µM (≈ 296 µg/mL)

- pIC50 ([1]; IC50 on the FF-dimerization): 5.46
- effect on Aβ1–42 aggregation (in words) ([3]; after 24-h incubation, ThT 3.75 μM): inhibitory effects
SMILES: COc1cccc2c1C(=O)c1c(O)c3c(c(O)c1C2=O)C[C@@](O)(C(C)=O)C[C@@H]3O[C@H]1C[C@H](N)[C@H](O)[C@H](C)O1 [Daunorubicin hydrochloride, reference compound]
- toxicity of the compound by itself (in words) ([4]; C20 cells): showed a toxicity effect by itself

Reference: article PMC11905928 (Cell reports. Physical science, 2024)
